# Source: PubChem BioAssay
# Only some compounds are listed: those with a hit (about 3% of all), similar ones and a draw of the others.
# DSG3 Ab inh: inhibitors of pemphigus antibody binding to DSG3, primary screen, biochemical, bead-based, flow cytometry, scFv-GFP | DSG3-coupled beads, scFv-anti-DSG3-GFP binding; active compounds read low | hit rate 0.48% among 310,000 | Desmoglein-3 (Homo sapiens), P32926 | binding (percent of control), % at 10 µM;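 active = binding more than 3 SD below its plate's average and above zero; inconclusive = below that plate limit but binding exactly zero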;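 also: hits lower antibody fragment binding to DSG3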
# Target sequence (P32926 whole entry, looked up, the tested form may be a part): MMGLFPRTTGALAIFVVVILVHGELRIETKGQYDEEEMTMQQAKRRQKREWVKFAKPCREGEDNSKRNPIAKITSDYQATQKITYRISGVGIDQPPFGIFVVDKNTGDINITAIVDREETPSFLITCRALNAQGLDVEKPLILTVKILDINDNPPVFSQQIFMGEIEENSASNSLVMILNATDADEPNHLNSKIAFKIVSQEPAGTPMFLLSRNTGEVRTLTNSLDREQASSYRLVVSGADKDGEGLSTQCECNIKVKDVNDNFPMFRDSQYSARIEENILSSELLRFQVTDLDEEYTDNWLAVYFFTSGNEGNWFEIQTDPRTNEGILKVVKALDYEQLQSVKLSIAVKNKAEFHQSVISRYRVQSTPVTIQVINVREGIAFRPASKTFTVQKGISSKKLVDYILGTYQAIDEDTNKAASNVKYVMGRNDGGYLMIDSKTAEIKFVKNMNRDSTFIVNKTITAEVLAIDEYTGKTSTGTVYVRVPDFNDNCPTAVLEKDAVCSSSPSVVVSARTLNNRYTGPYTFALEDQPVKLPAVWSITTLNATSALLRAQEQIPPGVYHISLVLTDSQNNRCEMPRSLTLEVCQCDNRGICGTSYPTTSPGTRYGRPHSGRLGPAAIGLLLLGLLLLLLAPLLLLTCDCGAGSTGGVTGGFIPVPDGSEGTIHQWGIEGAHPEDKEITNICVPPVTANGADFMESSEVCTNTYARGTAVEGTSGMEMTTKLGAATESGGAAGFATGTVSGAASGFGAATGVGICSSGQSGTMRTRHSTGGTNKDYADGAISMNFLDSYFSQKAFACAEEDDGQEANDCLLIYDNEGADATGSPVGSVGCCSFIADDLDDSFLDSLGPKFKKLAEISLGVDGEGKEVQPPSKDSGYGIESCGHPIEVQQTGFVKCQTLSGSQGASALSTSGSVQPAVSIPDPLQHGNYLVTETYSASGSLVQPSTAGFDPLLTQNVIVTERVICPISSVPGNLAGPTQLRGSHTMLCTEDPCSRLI
# Myeloid diff MLP: induction of myeloid progenitor differentiation, primary screen, cell-based, flow cytometry, MLPCN library; calls only at 10 µM; hit rate 1% among 360,000; ER-HoxA9 myeloid progenitors, lysozyme-GFP differentiation;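 active = normalized GFP-positive differentiation at or above the plate's own cutoff, the solvent-only control mean plus 3 SD; inconclusive = no clear call, values can overlap the other calls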;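 also: cells exposed to compound for four days before flow analysis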
# HNF4A DNA FP: change in binding of human HNF4A to DNA, primary screen, biochemical, fluorescence polarization, FITC-DNA; 1 h; Hepatocyte nuclear factor 4-alpha (Homo sapiens), P41235; activity change, % at 10 µM; hit rate 0.3% among 360,000; in the data active = activity change above about 30%, passing the limit was not always enough
# Granule exo inh: LAMP-1 surface exposure blockers, TALL-104 cells – cell-based, flow cytometry, MLPCN library, primary screen. TALL-104 LAMP-1 surface exposure; cells stimulated with thapsigargin and PMA. inhibition, % at 10 µM. hit rate 0.66% among 360,000. AID 651702, 2012;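 active = inhibition above about 55%, limit read from the data; inconclusive = no clear call, values can overlap the other calls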
# SENP1 FRET inh: human SENP1 catalytic domain inhibitors, primary screen, biochemical, FRET, uHTS | Sentrin-specific protease 1 (Homo sapiens), Q9P0U3 | recombinant SENP1 catalytic domain, CyPet-SUMO1-YPet FRET cleavage | inhibition, % at 10 µM | hit rate 0.21% among 360,000 | AID 624204, 2012;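 active = inhibition at least 30% at 10 µM, raw YFP signal under a set limit, fluorescence ratio 0.5 to 1.5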;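 also: 0% = enzyme with DMSO and 100% = no enzyme wells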
#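 Material: hSENP1 catalytic domain, recombinant; medium: Tris pH 8 with BME, BSA, NP40 and catalase; compound: single concentration of 10 µM compound, 0.5% DMSO final; technique: FRET read of cyan and yellow fluorescence; timing: 50 min enzyme reaction, room temperature, light-protected; reagent: SFCypet-SUMO1-SFYpet substrate at 25 nM; control set: no-enzyme low, enzyme-DMSO high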
# H9c2 protect: cardioprotection against H2O2-induced cell death, primary screen, uHTS, H9c2 cells, ATPLite luminescence; hit rate 0.63% among 360,000; protection from H2O2 cell death, % at 20 µM; H9c2 cardiomyocytes, H2O2 injury protection, 2 h;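 active = compounds giving at least 50% protection of heart cells from peroxide-induced death in the single-dose screen, raw or plate-pattern-corrected value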;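 also: 0% = DMSO wells with peroxide and 100% = DMSO wells without peroxide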
# Active calls of the source: *; i = inactive; ? = inconclusive; nt = no result shown; + = active, no number.
SMILES,DSG3 Ab inh,Myeloid diff MLP,HNF4A DNA FP,Granule exo inh,SENP1 FRET inh,H9c2 protect
Cc1ccc(-c2n[nH]c(=O)c3ccccc23)cc1S(=O)(=O)NC(C)(C)C,103,i,3,-3,2,64*
CCCCCCn1c(C)nc2c(c1=O)c1nc3ccccc3nc1n2/N=C/c1ccco1,95,i,-4,6,-12,90*
Cc1cc(C)c(S(=O)(=O)Nc2nnc(C3CCCCC3)s2)c(C)c1,100,i,-1,-2,-2,-3
N#C/C(=C\c1cccn1S(=O)(=O)c1ccccc1)S(=O)(=O)c1ccc(F)cc1,nt,i,2,5,-1,-10
CCOC(=O)c1oc2ccccc2c1NC(=O)c1cccc(OC)c1,104,i,0,11,2,2
Cc1ccc(N2CC(C(=O)Nc3ccc(N4CCOCC4)cc3)CC2=O)cc1C (centres undefined),-0.9*,i,2,-5,1,-1
COc1ccc(/C=C2\C(=O)NCC(=O)N2C)cc1,497,+,5,-6,-1,2
C=CCNC(=S)/N=c1/ccccn1C,115,i,-6,-6,-2,-15
Cc1ccc(S(=O)(=O)N2CCOCC2)cc1NC(=O)CNC1CCCC1,105,i,2,-2,2,-6
CSc1nnc2c3cc(F)ccc3n(Cc3ccccc3)c2n1,91,i,2,-1,-58,-9
Cc1ccc(CSc2nnc(-c3ccc(NS(=O)(=O)c4ccccc4)cc3)o2)cc1,93,i,3,-11,3,-8
CC(C)(C)OC(=O)N1CCC[C@H]1c1nnc(SCC(=O)Nc2cccc(Cl)c2)o1,109,i,2,3,0,1
Cc1ccc2cc(-c3noc(C4CCCO4)n3)c(=O)[nH]c2c1 (centres undefined),98,i,-2,-4,-2,-2
COCCNC(=O)C1(C)CCN(C(=O)c2cccc(C)c2C)C1 (centres undefined),nt,i,0,-8,6,1
COc1ccccc1C(=O)NCC(=O)N/N=C/c1cc(Br)ccc1OC(=O)/C=C\c1ccco1,84,i,-3,7,-37,88*
O=C(CCN1C(=O)/C(=C/c2cccs2)SC1=S)N1CCCCC1,75,?,10,15,6,-4
Nc1cc(-c2ccc(Br)cc2)nn1S(=O)(=O)c1ccccc1,62*,i,3,36,3,-13
Cc1oc(/N=C/c2ccccc2)c(C#N)c1C,89,i,-2,4,-4,2
O=C(N1CCC(n2nc(-c3ccccc3)oc2=O)CC1)C1(c2ccc(Cl)cc2)CC1,100,i,-1,0,0,-1
O=C(Cc1ccc(-n2c(=O)[nH]c3ccsc3c2=O)cc1)N1CCN(c2ccc(Cl)cc2)CC1,105,+,5,0,-2,4
COc1ccc(NC(=O)c2oc3ccccc3c2NC(=O)c2ccc(OC)c(OC)c2)c(OC)c1,7.3*,i,-4,-1,-3,14
Cc1ccc(C)c(S(=O)(=O)Nc2ccc3oc(C)c(C(=O)O)c3c2)c1,85*,i,-31,-3,-2,1
Cc1ccc(N2CN(CCc3ccccc3)CNC2=S)cc1,104,i,5,-7,0,-16
Cc1nnn(-c2nonc2N)c1C(=O)N/N=C/c1ccccc1O,nt,i,4,2,-3,54*
COc1cccc(N(CC(=O)NC2CCCC2)C(=O)CCC(=O)Nc2cc(C)on2)c1,90,+,-3,-4,0,2
SMILES,DSG3 Ab inh,Myeloid diff MLP,HNF4A DNA FP,Granule exo inh,SENP1 FRET inh,H9c2 protect
CCN1C(=O)[C@H]2[C@@H](c3ccc(-c4ccc(C(C)=O)cc4)cc3)N[C@@](C)(C(=O)OC)[C@H]2C1=O,103,i,3,-6,7,52*
COc1ccc([C@H]2CC(=O)C=C(c3ccc(OC)cc3OC)C2)cc1,97,?,4,-4,2,-4
COc1ccc(-n2c(-c3ccc(Cl)cc3)c[n+]3c2CCc2ccccc2-3)cc1,106,nt,0,1,-1,-12
CCn1c(NC(=O)/C=C/c2ccc(F)cc2)nc2ccccc21,nt,i,0,18,-17,74*
Cc1ccc(S(=O)(=O)Nc2nc(C)cc(NN)n2)cc1,104,i,0,6,2,9
CCOc1ccc(CCNC(=O)CN2C(=O)NC(CCSC)C2=O)cc1OCC (centres undefined),101,+,0,0,2,-11
COc1ccc(/C(C)=N/NC(=O)CNC(=O)/C=C\c2ccco2)cc1,105,i,-5,2,3,12
Cc1ccc(S(=O)(=O)CC(=O)c2cc3cccc(C)c3oc2=O)cc1,49*,i,1,-11,-30,0
COc1ccc(C(C)(C)C)cc1NC(=O)C1CC(=O)N(C2CCCC2)C1 (centres undefined),98,i,1,-6,0,-2
CCCN(C(=O)CSc1n[nH]c(-c2ccc(OC)cc2)n1)c1c(N)n(Cc2ccccc2)c(=O)[nH]c1=O,105,+,8,-1,0,-9
Cc1ccccc1OCCOC(=O)c1c(-c2ccccc2)noc1C,104,?,-1,94*,1,-15
CCN(CC)CCN(C(=O)c1ccc2c(c1)CCCC2)c1nc2cc(OC)c(OC)cc2s1,109,i,2,56*,1,-12
COc1ccc(-n2ncc3c2CC(C)(C)CC3NC(=O)CCCN2CCCC2=O)cc1 (centres undefined),94,i,0,0,0,-6
Cc1cccc(Nc2c([N+](=O)[O-])ccc3nonc23)c1,94,i,3,3,5,-2
CCc1nnc(NS(=O)(=O)c2ccc(Nc3ccc([N+](=O)[O-])c4nonc34)cc2)s1,99,i,38*,0,28,-6
